Published values of several laboratories.
Compare with care: the assays were run in different laboratories.

SMILES | tested on | test | test system | conditions | endpoint | result
COC(=O)N[C@H](C(=O)N1CCC[C@H]1c1ncc(-c2ccc(-c3ccc(-c4cnc([C@@H]5CCCN5C(=O)[C@@H](NC(=O)OC)C(C)C)[nH]4)cc3)cc2)[nH]1)C(C)C | Hepatitis C virus | viral replication, inhibitor | Huh-7, GETYPE2A | replicon | EC50 | 0.02 nM
CCOC(=O)N[C@@H](CC(C)C)C(=O)N1CCC[C@H]1C(=O)Nc1ccc(C#CC#Cc2ccc(NC(=O)[C@@H]3CCCN3C(=O)[C@H](CC(C)C)NC(=O)OCC)cc2)cc1 | Hepatitis C virus | viral replication, inhibitor, luciferase | Huh-5-2, GETYPE1B | 72 h, replicon | EC50 | 3210 nM
C=C1CC[C@@H]2[C@](C)(CO)[C@H](O)CC[C@@]2(C)[C@@H]1C/C=C1/C(=O)OC[C@H]1O | unidentified human coronavirus | cytopathic effect | MRC5 | 25 µM, 72 h | inhibition | 58.4%
COc1cc(Nc2nccc(-c3cnn4nc(OC)ccc34)n2)cc(C(F)(F)F)c1 | SK-N-FI | cell growth or viability, ATP luminescence |  |  | IC50 | 250 nM
CC1(C)OC[C@@]2(C)[C@H]3CC[C@@H]4CN(Cc5ccco5)[C@@H](C5=CCOC5=O)C[C@H]4[C@]3(C)CC[C@H]2O1 | unidentified human coronavirus | cytopathic effect | MRC5 | 25 µM, 72 h | inhibition | 17.5%
CCOC(=O)N[C@H](CC(C)C)C(=O)N1CCC[C@H]1C(=O)Nc1cccc(C#CC#Cc2cccc(NC(=O)[C@@H]3CCCN3C(=O)[C@@H](CC(C)C)NC(=O)OCC)c2)c1 | Hepatitis C virus | viral replication, inhibitor, luciferase | GETYPE3A | replicon | EC50 | > 10000 nM
Nc1nc(N)c2ncn([C@H]3O[C@H](CO)[C@@H](F)[C@@H]3F)c2n1 | Hepatitis C virus | viral replication, inhibitor | Huh-7 | replicon | EC50 | > 10000 nM
C=CC(=O)N1CCC[C@@H](n2nc(-c3ccc(Oc4ccccc4)cc3)c3c(N)ncnc32)C1 | Granta-519 | cell growth or viability, ATP luminescence |  | 72 h | GI50 | 10300 nM
COC(=O)N[C@H](C(=O)N1CCC[C@H]1C(=O)Nc1cccc(C#CC#Cc2cccc(NC(=O)[C@@H]3CCCN3C(=O)[C@@H](NC(=O)OC)C(C)C)c2)c1)C(C)C | Hepatitis C virus | viral replication, inhibitor, luciferase | GETYPE4A | replicon | EC50 | 6.11 nM
CC(C)CCN1C[C@H]2CC[C@@H]3[C@]4(C)COC(C)(C)O[C@@H]4CC[C@@]3(C)[C@@H]2C[C@@H]1C1=CCOC1=O | unidentified human coronavirus | cytopathic effect | MRC5 | 25 µM, 72 h | inhibition | 22%
CC#CC(=O)N1CC[C@@H](n2cc(-c3ccc(Oc4c(F)cccc4F)cc3)c3c(N)n[nH]c(=O)c32)C1 | Z-138 | cell growth or viability, ATP luminescence |  | 72 h | GI50 | 6960 nM
CC(C)C[C@H](NC(=O)[C@H](Cc1ccccc1)NC(=O)c1cnccn1)B(O)O | DLD-1 | cell growth or viability, ATP luminescence |  |  | IC50 | 14 nM
CC(=O)OC[C@@]1(C)[C@H]2CC[C@@H]3CN(Cc4ccccc4)[C@@H](C4=CCOC4=O)C[C@H]3[C@]2(C)CC[C@H]1OC(C)=O | unidentified human coronavirus | cytopathic effect | MRC5 | 25 µM, 72 h | inhibition | 82.4%
